Only some compounds are listed: those with a hit (about 3.1% of all), similar ones and a draw of the others.
Beta apoptosis = blocks beta cell apoptosis. INS-1E cytokine-induced death, ATP luminescence, 48 h; percent of positive-control rescue, neutral wells zero. protection from apoptosis, % (concentration not given with the values). 300,000 tested, 0.8% active. AID 435005;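 active = Every replicate reaches about 75%, or at least half do and their mean reaches it too, limit read from the data; inconclusive = At least half of replicates reach the limit but their mean does not; inactive = Under half of replicates reach the limit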;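 note: 0% = cytokine-treated negative control wells and 100% = positive control rescue; higher means more ATP so stronger rescue from cytokine killing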
T cruzi repl = T. cruzi replication inhibition; T. cruzi beta-gal in NIH3T3, luminescence, 90 h; inhibition, % (concentration not given with the values); 300,000 tested, 1.4% active;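 active = mean inhibition across valid replicates above about 55%, limit read from the data; inconclusive = mean below that limit but half or more replicates reach it; inactive = mean below it, under half of replicates reach it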;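 note: signal also drops with host cell toxicity which is not excluded here; 0% = plate median of DMSO wells and 100% = zero luminescence signal; higher percent means less beta-gal luminescence so fewer parasites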
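assay system = mouse NIH/3T3 fibroblasts infected with β-gal-expressing T. cruzi Tulahuen C4 | input = 5,000 NIH/3T3 host cells per well | buffer or medium = DMEM plus 2% FBS | timing = 3 h host attachment, then at least 90 h co-culture | measured by = GalScreen luminescence, 60 min | evaluation = luminescence reflecting intracellular parasite burden, expressed as percent inhibition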
HIF act = HIF pathway transcriptional activation; U2OS HRE-luciferase reporter, luminescence; normalized: DMSO 0%, desferrioxamine 100%; activation, % at 7.5 µM (by protocol); 300,000 tested, 0.32% active;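 active = mean activation of at least 10% of the iron chelator positive control signal, with at least half of replicates also reaching 10%; inconclusive = mean and replicate majority disagree about reaching 10%; inactive = mean and most replicates under 10%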
PolyA inhibitor = blocks polyadenylation in yeast reporter cells | S. cerevisiae SKY197-pL101 polyadenylation reporter, beta-gal luminescence; efflux-impaired pdr1/pdr3 knockout yeast; score 100 = 6 SD above DMSO | activity score, % at 12 µM | 300,000 tested, 0.02% active;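 active = lowest replicate activity score at least 50, where 100 means six control SD above control mean; inconclusive = lowest score under 50 but half or more replicates reach 50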;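 note: yeast exposed to compound for 9 h at 30 °C; higher score means more reporter readthrough which indicates perturbed polyadenylation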
Calb FLC = affects C. albicans growth with fluconazole. 300,000 tested, 0.57% active. growth inhibition, % (no concentration beside the values). C. albicans CaCi-2 (fluconazole-resistant clinical isolate) + fluconazole, Alamar Blue growth, 48 h;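 active = growth inhibition above about 58% in most replicates, limit read from the data, passing the limit was not always enough; inconclusive = exactly half the replicates above a set limit; inactive = most replicates below a set limit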;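 note: all wells also contain fluconazole at 8 µg/ml as a sub-toxic cotreatment; 0% = median of DMSO wells and 100% = median of geldanamycin control wells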
CSC inhib = blocks cancer stem cells; inhibition, % at 7.5 µM; cancer stem cell-like cells viability, luminescence; 300,000 tested, 1.1% active; in the data active = inhibition above about 75%; inconclusive = no clear call, values can overlap the other calls; tested in HMLE shEcad cells
* marks the source's active call; other numbers are inactive results; ? = inconclusive; · = no result shown.

SMILES	Beta apoptosis	T cruzi repl	HIF act	PolyA inhibitor	Calb FLC	CSC inhib
CCOc1ccc(OCC(=O)N(CCC2=CCCCC2)c2c(N)n(Cc3ccccc3)c(=O)[nH]c2=O)cc1	·	1.6	0.4	-10.5	-3.4	75.8*
O=c1cc(-c2ccc(O)cc2)oc2ccc3ccccc3c12	45.2	·	·	·	·	89.9*
CC1=C(C#N)C(c2ccc(O)cc2)C2=C(CCCC2=O)N1 (stereo not drawn)	-2.8	13.6	0.0	-2.2	9.7	-10.1
S=c1[nH]nc(C2CCCCC2)n1/N=C/c1ccc(Br)cc1	·	9.2	1.3	-21.9	5.7	·
C=CCOC(=O)c1sc(NC(=O)c2ccco2)nc1C	18.5	-4.1	3.8	-9.0	78.5*	70.9
O=C(N/N=C/c1cccc([N+](=O)[O-])c1)c1c[nH]c2ccccc12	14.9	15.8	1.8	14.3	-0.6	-4.6
Cc1ccc2oc(Nc3nc(-c4ccccc4)cc(=O)[nH]3)nc2c1	·	74.8*	1.0	1.5	-9.3	·
Cc1cccc(CSC(Nc2ccc(F)cc2)=C(C#N)C#N)c1	105.7*	0.4	1.2	-12.8	46.5	-25.7
Cc1c(C(=O)N(Cc2ccccc2)Cc2cccs2)cnn1-c1ccc(Cl)cc1	·	42.8	-0.8	-31.1	9.0	79.7*
CC(=O)Nc1ccc2nc(C3CC3)n(Cc3ccc(Cl)cc3)c(=O)c2c1	-4.4	27.1	5.1	·	9.1	1.6
O=C(Nc1c(Cl)cccc1Cl)C1CCN(C(=O)c2cccs2)CC1	4.8	1.9	0.0	1.0	-2.8	-5.1
O=C(CSc1ccc(-c2ccccn2)nn1)N1CCCC1	-7.9	2.7	1.4	-2.5	-6.6	-11.3
COc1ccccc1/C=C/CN1CCCC(CCC(=O)NCc2ccccc2F)C1 (stereo not drawn)	-1.9	75.8*	-1.0	-8.4	-1.5	3.8
Cc1cc(C)nc(NC(=NCCc2c[nH]c3ccccc23)NC(=O)Nc2ccc(Cl)c(Cl)c2)n1	8.6	62.2*	0.0	-2.9	-5.6	8.3
Cc1ccccc1S(=O)(=O)Cc1ccc(C(=O)NCCN2CCN(Cc3ccccc3)CC2)o1	4.0	60.7*	-8.5	9.4	-5.7	-3.1
CC(C)CNC(=O)NC(=O)COC(=O)Cn1cnc2ccccc2c1=O	-12.0	-36.1	-1.2	-5.8	?	-4.2
N#CC1=C(N)N2C(=C(C#N)C1c1cccc(Br)c1)Nc1ccccc12 (stereo not drawn)	99.7*	-3.2	3.9	28.7	-7.9	58.4
COc1ccc(NC(C)=[N+](C)CCNS(=O)(=O)c2ccc(Cl)cc2)cc1Cl	-3.7	58.2*	0.5	8.3	-8.9	7.5
Cc1ccccc1NC(=S)N(Cc1cccnc1)Cc1ccccc1Cl	-8.8	76.0*	-0.7	14.0	-8.0	-4.0
CCCCC[C@H](O)/C=C/[C@H]1[C@H](O)CC(=O)[C@@H]1CCCCCCC(=O)O	·	15.2	-0.5	7.0	-0.1	-0.3
Cc1c(CCOC(=O)C23CC4(C)CC(C)(CC(C)(C4)C2)C3)sc[n+]1CC(=O)c1ccccc1	22.0	31.0	0.1	-9.8	112.8*	·
CCOC(=O)N/N=C/c1ccc(F)cc1	-3.8	-12.2	0.9	8.9	-9.4	-11.3
CCCCN1CNC(=S)N(c2ccccc2OCC)C1	-4.4	4.8	-0.2	3.1	6.2	-16.1
CCOc1ccc(C(=O)Nc2ccc(Cc3ccncc3)cc2)cc1Br	·	74.1*	0.1	-17.9	65.4	-1.8
CCOC(=O)C1=C(C(F)(F)F)Nc2ncnn2C1c1ccc(OC)c(OC)c1OC (stereo not drawn)	1.8	-10.4	0.2	-7.1	-5.2	-9.8
SMILES	Beta apoptosis	T cruzi repl	HIF act	PolyA inhibitor	Calb FLC	CSC inhib
C[C@H](CO)N1C[C@H](C)[C@@H](CN(C)Cc2ccc(Oc3ccccc3)cc2)Oc2c(NC(=O)c3ccncc3)cccc2C1=O	-2.5	·	·	·	·	14.7
O=C(Nc1ccc(Cl)cc1F)C1CCN(S(=O)(=O)c2cccc3nonc23)CC1	-2.1	-5.6	-29.5	16.2	0.0	1.2
O=C(CCc1nnc2ccc(NCc3ccco3)nn12)Nc1ccccc1F	·	0.5	-0.5	1.0	-7.4	9.2
Cc1nc2ccc(NC(=O)CCC3CCCC3)cc2s1	·	-6.5	5.9	-14.9	1.5	-11.3
CCCCCCCCCCCC(=O)N/N=C/c1ccco1	-2.6	-3.7	0.4	81.8*	12.7	-5.4
NC(=O)CC(NC(=O)Cc1ccc(Cl)cc1)c1ccc(NCCOc2ccccc2)c([N+](=O)[O-])c1 (stereo not drawn)	-1.9	11.6	-1.5	0.9	1.8	12.7
N#CCCn1cc(/C=N/NC(N)=S)c(-c2ccc(-c3ccccc3)cc2)n1	15.7	63.3*	0.2	-1.7	-8.2	13.8
O=C(CSc1nc2ccccc2[nH]1)NCc1ccc2c(c1)OCO2	-12.6	10.1	·	-5.0	-0.6	-7.7
CC(=O)Oc1ccc(C#C/C=C2\c3ccccc3C(=O)N2c2ccccc2)cc1	4.9	·	·	·	·	133.8*
COc1cc(NC2CCCCC2O)c2nc(-c3ccc(Cl)cc3)ccc2c1 (stereo not drawn)	80.4*	47.4	1.5	4.6	-4.3	?
Oc1ccc(Cl)cc1/C=C/c1ccc2cccc(O)c2n1	·	20.8	2.1	-20.4	-1.0	·
COc1cccc(OCc2nc3ccccc3c(=O)n2N)c1	-8.3	-6.3	-0.1	·	108.2*	-3.0
CCN1CCN(CCNC(=O)c2ccc(/C=C3/Sc4ccccc4N(Cc4cccc(Cl)c4)C3=O)cc2)CC1	9.0	60.5*	0.3	-17.7	31.8	?
CCn1nnnc1NC(=O)c1cc(Cl)c(OC)c(Cl)c1	-7.3	·	·	·	76.0*	-6.5
O=C(N/N=C/c1ccc([N+](=O)[O-])o1)c1ccccc1-n1cccc1	19.1	67.3*	0.9	-10.4	-8.5	-0.2
COc1ccc(CCNC(=O)c2ccccc2NC(=O)C2=C(C)OCCS2)cc1OC	-1.8	4.5	0.3	-3.1	-22.2	6.1
Cc1ccc(NP(=O)(c2ccc(N(C)C)cc2NC(=O)c2cccs2)N2CCOCC2)cc1Cl (stereo not drawn)	12.6	60.8*	-0.5	14.6	6.1	-5.8
C=CCn1cccc(/C=C/C(=O)c2ccc(C(C)(C)C)cc2)c1=S	1.2	13.3	0.6	-1.2	-30.1	110.6*
CCOc1ccc(CN(C)CC(=O)Nc2ccc([N+](=O)[O-])cc2Cl)cc1	4.5	11.7	-0.3	-7.9	4.6	21.6
CCOC(=O)/C(=N\Nc1ccc(OC)cc1)c1csc(Nc2ccccc2)n1	6.3	81.2*	1.6	4.1	-14.8	104.2*

Screening data (PubChem)
